Only some compounds are listed: those with a hit (about 4.4% of all), similar ones and a draw of the others.
MPTP block – permeability transition pore inhibition | AID 602449 | 360,000 compounds, 1.4% hits | isolated mouse mitochondria, Ca2+ swelling absorbance, 30 min | inhibition, % at 10 µM;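 active = inhibition of 50% or more, scaled per plate between neutral and stimulator controls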;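 also: 0% = DMSO wells given calcium and 100% = 1 mM EGTA wells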
EBI2 block – antagonists of human EBI2 receptor; P32249; inhibition, % at 5 µM; EBI2 beta-arrestin recruitment, luminescence, 7a,25-OHC stimulated; 360,000 compounds, 0.81% hits; AID 651636; in the data active = inhibition above about 38%;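 also: enzyme fragment complementation signal reports receptor beta-arrestin coupling in cells; 0% = agonist plus DMSO wells and 100% = wells without agonist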
Target sequence (P32249 whole entry, looked up, the tested form may be a part): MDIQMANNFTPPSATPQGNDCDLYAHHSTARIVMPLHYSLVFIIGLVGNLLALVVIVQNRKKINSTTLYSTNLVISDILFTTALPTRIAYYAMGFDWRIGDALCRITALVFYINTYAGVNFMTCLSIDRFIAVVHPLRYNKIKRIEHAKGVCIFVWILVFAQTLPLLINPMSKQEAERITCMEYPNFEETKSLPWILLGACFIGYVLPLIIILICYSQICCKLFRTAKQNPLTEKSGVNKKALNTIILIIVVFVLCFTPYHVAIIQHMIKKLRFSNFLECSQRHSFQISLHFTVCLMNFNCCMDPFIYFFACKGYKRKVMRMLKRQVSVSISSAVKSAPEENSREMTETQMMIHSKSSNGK
SENP1 inh – inhibitors of human SENP1 SUMO protease catalytic domain; inhibition, % at 10 µM; 360,000 compounds, 0.21% hits; recombinant SENP1 catalytic domain, CyPet-SUMO1-YPet FRET cleavage; AID 624204;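 active = inhibition at least 30% at 10 µM, raw YFP signal under a set limit, fluorescence ratio 0.5 to 1.5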;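 also: 0% = enzyme with DMSO and 100% = no enzyme wells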
Target sequence (Q9P0U3 419-644 limits assumed): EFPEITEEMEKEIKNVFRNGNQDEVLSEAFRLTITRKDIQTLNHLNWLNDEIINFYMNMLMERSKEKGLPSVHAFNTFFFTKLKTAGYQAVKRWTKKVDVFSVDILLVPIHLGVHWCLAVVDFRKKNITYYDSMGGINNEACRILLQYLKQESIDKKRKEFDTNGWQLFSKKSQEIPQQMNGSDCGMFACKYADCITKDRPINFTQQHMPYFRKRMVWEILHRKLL
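system = hSENP1 catalytic domain, recombinant | reagent = SFCypet-SUMO1-SFYpet substrate at 25 nM | doses = one dose per compound, 10 µM, 0.5% DMSO | incubation = enzyme reaction for 50 min at room temperature, dark | measured by = FRET, CFP and YFP emission | controls = no-enzyme low, enzyme-DMSO high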
GRIN3A LBD mod – modulates the human NR3A ligand-binding domain; 340,000 compounds, 2.5% hits; Tm shift relative to glycine control, % at 25 µM; NR3A LBD differential scanning fluorimetry, Tm shift; 0% = protein alone, 100% = glycine-bound protein;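 active = melting temperature shift of at least 10% of the positive control shift, at one fixed dose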
MPTP counter – membrane potential counter-screen of mitochondrial pore inhibitors. shares compounds with MPTP block. isolated mitochondria, Rhodamine 123 fluorescence. inhibition, % at 10 µM. 5,000 compounds, 78% hits. AID 624504; in the data active = inhibition above about 22%;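 also: 0% = DMSO vehicle and 100% = positive control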
MPTP abs DR – MPTP inhibition, dose response swelling confirmation; isolated mitochondria swelling, absorbance; 780 compounds, 58% hits; IC50, µM; AID 651561; shares compounds with MPTP block; in the data active = IC50 below about 20 µM
MPTP cs DR – active in counter-screen for permeability transition pore inhibitors; shares compounds with MPTP block; isolated mitochondria counterscreen, fluorescence read-out; IC50, µM; 780 compounds, 49% hits; AID 651564; in the data active = IC50 below about 80 µM
* hit, by the source's call; i = inactive; . = no result given.

SMILES	MPTP block	EBI2 block	SENP1 inh	GRIN3A LBD mod	MPTP counter	others
N#C/C(=C/c1ccc(Sc2nc3ccccc3[nH]2)o1)c1cccc(F)c1	85*	16	-8	0	87*
CC(=O)CCS(=O)(=O)c1ccc(Oc2ccc(S(=O)(=O)CCC(C)=O)cc2)cc1	58*	-15	0	-1	16	MPTP abs DR=i;MPTP cs DR=59*
NC(=O)COC(=O)c1cc(=O)[nH]c2ccc(S(=O)(=O)Nc3ccc(F)cc3)cc12	-2	-20	1	-3	.
COc1ccc(C(=O)NCCN2CCC(n3c(=O)[nH]c4ccccc43)CC2)cc1F	1	-3	0	.	.
COc1cccc(NC(=S)NC(Cc2ccccc2)c2ccccc2)c1 (stereo not drawn)	57*	13	1	.	90*
CCC(O)(CC)C(=O)N/N=C/c1cc(Br)cc(Br)c1O	83*	64*	-45	-6	46*
Clc1cccc(Cl)c1/C=C/c1nc2ccccc2[nH]1	95*	13	-4	3	82*
CCOC(=O)N1CCC(NC(=O)C2=C(C)C(=O)OC23CCC(C)CC3)CC1 (stereo not drawn)	-1	-5	3	-4	.
COc1cc(NS(=O)(=O)c2ccc(C)cc2C)cc(OC)c1OC	84*	2	-1	2	72*
Cc1cc(Oc2ccccc2)nc(SCC(=O)Nc2ccc(Cl)c(Cl)c2)n1	73*	2	2	3	72*
CC1CN(C(=O)CSc2nnc(C3CCCCC3)n2N)CC(C)O1 (stereo not drawn)	-2	-6	2	0	.
O=C(O)c1ccc(-c2nn3c(=O)cc(N4CCNCC4)nc3s2)cc1	1	-3	-3	.	.
CCc1nc2ccc(C(=O)NCCc3ccccn3)cn2c1N(C)Cc1cccs1	0	-2	-5	.	.
CCOC(=O)N(C)OC(=O)Nc1ccc(Cl)c(Cl)c1	73*	4	1	3	83*
CC1CCN(S(=O)(=O)c2nnc(NC(=O)c3cccc(Cl)c3)s2)CC1	83*	1	-4	14*	79*
CC(C)(C)C1(C)OC(=O)C(=Cc2ccc(OCC(=O)Nc3ccccc3)cc2)C(=O)O1 (stereo not drawn)	67*	-2	-2	-6	-3
CCOc1ccc(C2CC(=O)NC2=O)cc1 (stereo not drawn)	0	1	0	0	.
COC(=O)c1cn[nH]c1NC(=S)Nc1ccc(Cl)c(Cl)c1	99*	4	1	11*	81*
O=C(Nc1ccc(Cl)c(Cl)c1)Nc1ccon1	69*	-15	1	28*	103*
Cc1cccc(/C=N/c2sc3c(c2C(=O)OC(C)(C)C)CCN(C)C3)c1O	56*	3	-36	-6	-19	MPTP abs DR=8.9*;MPTP cs DR=67*
Cn1nc(C(F)(F)F)c2cc(C(=O)Nc3ccc(F)c(Cl)c3)sc21	89*	12	3	-3	76*
Cc1cc(C)nc(NS(=O)(=O)c2ccc(NC(=O)COc3ccccc3F)cc2)n1	-1	-4	-1	0	.
Cc1cc(C)cc(-n2cccc2/C=C2/C(=N)N3C(=NC2=O)SN=C3S(C)(=O)=O)c1	63*	3	-50	1	50*
Cc1ccccc1Nc1nc(N)nc(CSc2nc3ccccc3c(=O)n2C)n1	57*	-18	0	-3	22*
COc1ccc(CNC2CCCc3ccccc32)cc1OC (stereo not drawn)	61*	-4	0	-4	0	MPTP abs DR=i;MPTP cs DR=69*
SMILES	MPTP block	EBI2 block	SENP1 inh	GRIN3A LBD mod	MPTP counter	others
O=C(O)c1ccccc1C(=O)Nc1ccc(-n2ccc(C(F)(F)F)n2)cc1	2	1	3	-1	.
O=C(CN1CCN(Cc2ccc(Cl)cc2)CC1)N/N=C/c1ccncc1	-1	1	0	-1	.
Cc1cc(NC(=O)/C=C/c2ccco2)ccc1NC(=O)c1ccccc1	0	-12	0	0	.
NS(=O)(=O)c1ccc(N/N=C/c2ccc(O)c(O)c2O)c([N+](=O)[O-])c1	7	-7	2	-5	.
CCS(=O)(=O)N1CCN(S(=O)(=O)c2ccc3c(c2)OCCO3)CC1	0	10	-1	2	.
COc1ccc(C[C@H]2CN3C(=NC[C@@H]3C(C)C)N2CCNC(=O)c2ccc(C)c(Br)c2)cc1	69*	2	0	-1	-4
Cc1ccc(Cl)cc1NC(=O)COC(=O)CC1CC2CCC1C2 (stereo not drawn)	1	9	0	-12	.
Cc1cc([N+](=O)[O-])ccc1NC(=O)Nc1ccccc1F	93*	-3	4	-28	92*
CCCCCCCc1nc2sc3c(c2c(=O)n1N)CC(C)(C)OC3	4	-8	1	-3	.
CC1CC(=O)Nc2ccccc2N1S(=O)(=O)c1ccc(F)cc1F (stereo not drawn)	0	8	2	0	.
CC1=C/C(=N\OS(=O)(=O)c2ccccc2)C(C)=CC1=O	98*	-4	-1	3	100*
COc1cccc(CNC(=O)COc2ccc(C(=O)c3ccccc3)cc2)c1	1	-4	2	0	.
Cc1cc(-n2c(C)cc(C(=O)CSc3ncnc4ccccc34)c2C)no1	97*	-7	-30	-1	88*
Nc1nc2ccccc2cc1C(=O)NCCCCc1ccccc1	94*	-5	-19	.	104*
Cc1c(C(=O)Nc2ccc(Cl)cc2)c2ccccn2c1CCc1ccncc1	85*	21	-44	-14	90*
C/C(=N\Nc1ccc(Cl)c(C(=O)O)c1)c1ccccn1	0	4	1	-1	.
Cc1ccc(/C=C(\NC(=O)c2ccccc2)C(=O)NCCc2ccccn2)o1	1	-6	-6	2	.
CN(C)CCCN(C(=O)COc1ccc(Cl)cc1)c1nc2ccc(F)cc2s1	0	-5	3	2	.
Cc1ccc(CSC(Nc2ccc(F)cc2)=C(C#N)C#N)cc1	95*	-13	1	10	93*
CCC(=O)Nc1ccc2c(c1)Cc1cc([N+](=O)[O-])ccc1-2	0	-6	-6	0	.
Cc1ccc(CN2C(=O)C(CC(C)C)Nc3ncnc(N4CCN(c5ccccn5)CC4)c32)cc1 (stereo not drawn)	1	18	-2	-1	.
COc1ccc(S(=O)(=O)Nc2ccc(Oc3ccsc3C(=O)O)cc2)cc1	0	-3	-3	3	.
CC(C)CCN(C(=S)Nc1cccc(C(F)(F)F)c1)C(C)c1ccccn1 (stereo not drawn)	63*	3	0	-6	74*
COc1ccccc1C(=O)NC(=S)NNC(=O)c1sc2ccccc2c1Cl	95*	-7	1	-7	-7
COc1cc(NC(=O)CSCC(=O)Nc2cccc(C(F)(F)F)c2)c(Cl)cc1Cl	58*	12	1	5	63*
COC(=O)C(CC(C)C)NC(=O)c1cccs1 (stereo not drawn)	-1	4	-1	1	.
CC(C)CCNc1nc(-c2ccco2)c2c(c1C#N)CCCC2	0	14	-19	0	.

Assay outcomes (PubChem BioAssay)
